One data set is filed under the species Rattus norvegicus. Briefly: Concentration required for 50% inhibition of GABA uptake in rat brain. The data set is classed as functional. The gist of the method:
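Rat corpus striatum synaptosomes from a 0.32 M sucrose homogenate: 1000g spin, then 20000g pellet, both at 4 °C. Synaptosomes (1 mg protein) incubated 2 min at 37 °C in pH 7.4 Krebs-Ringer phosphate with 0.15 M NaCl, [3H]GABA (25–40 Ci/mmol) and test compound up to 10⁻⁴ M. Stopped by dilution with NaCl-free medium, centrifuged; pellet radioactivity counted. IC50 derived from the concentration range.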

Data set [1] in a line: I/U is the ratio of zwitterionic (I) to that of unionized […]. The data set is classed as ADME. The gist of the method:
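Ratio of zwitterionic (I) to un-ionized (U) species calculated by the Wegscheider method.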

A short description of data set [2]: Delta logPoct-cyc. As to conditions: octanol/water. In kind it is ADME. The essentials:
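ΔP taken as log Poct minus log Pcyc. Both come from shake-flask partitioning at room temperature against 0.15 M phosphate buffer pH 7.4, with the aqueous phase read spectrophotometrically.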

The nature of data set [3]: Partition coefficient (logP). In kind it is physicochemical. As to conditions: octanol/water. The essentials: (§1)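 Conventional shake-flask partitioning at room temperature, 1-octanol or cyclohexane against 0.15 M phosphate buffer pH 7.4. Compound in the aqueous phase quantified spectrophotometrically. Means of at least two determinations.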
A short description of data set [4]: Dissociation constant was measured as pKa1 by potentiometric titrations.
Data set [5] can be described thus: Partition coefficient (logP) (cyclohexane). In kind it is physicochemical. As to conditions: cyclohexane/phosphate buffer pH 7.4. The essentials: as §1
Data set [6] in a line: Dissociation constant was measured by potentiometric titrations. The data set is classed as physicochemical. The gist of the method: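 pKa determined by potentiometric titration; values are means of at least two determinations.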
A short description of data set [7]: Concentration required for 50% inhibition of GABA uptake in rat brain.

`O=C(O)C1=CCC(CCc2ccccc2)NC1` (configuration not stated) returned an IC50 in the data set filed under Rattus norvegicus of 100 µM.
Same read-out and setting: the result for `CC1CC=C(C(=O)O)CN1` (configuration not stated) reads 40 µM; that for `CCC1CC=C(C(=O)O)CN1` (configuration not stated), > 100 µM; that for `CCCC1CC=C(C(=O)O)CN1` (configuration not stated), > 100 µM.
Consider `Cl.O=C(O)C1=CCC(CCC(c2ccccc2)c2ccccc2)NC1` (configuration not stated), for which the Ratio in data set [1] is reported as 7000. For the same molecule, the IC50 in the data set listed under Rattus norvegicus amounted to 0.1 µM. For the same molecule, the “delta logP” value in data set [2] stood at 2.71. Further, the figures for the logP in data set [3] and in data set [5] were 0.71 and -2, respectively. This molecule also showed a pKa in data set [4] of 3.79. The same molecule came in with a pKa2 in data set [6] of 9.25.
For `O=C(O)C1CCCN(CCC=C(c2ccccc2)c2ccccc2)C1` (configuration not stated), the Ratio in data set [1] is 6000. The “delta logP” value in data set [2] is reported as 1.43. In addition, the logP in data set [3] is 0.99; in data set [5] it was -0.43. Also, in data set [7], the pKa is 3.57. Moreover, the pKa2 in data set [6] amounted to 9.23.
Consider `CCOC(=O)C1=CCC(CC)NC1` (configuration not stated), for which, in the data set listed under Rattus norvegicus, the concentration for half-maximal inhibition (IC50) is > 100 µM.
Still for that read-out and setting: the result for `CCCC1CC=C(C(=O)OCC)CN1` (configuration not stated) reads > 100 µM; that for `CCOC(=O)C1=CCC(CCC(c2ccccc2)c2ccccc2)NC1` (configuration not stated), 37 µM; that for `CN1CC(C(=O)O)=CCC1CCCCc1ccccc1` (configuration not stated), > 100 µM.
Regarding `O=C(O)C1=CCC(CCCCc2ccccc2)NC1` (configuration not stated), the IC50 in the data set filed under Rattus norvegicus is > 100 µM.

The values above are taken from ChEMBL document CHEMBL1125186, “GABA-uptake inhibitors: construction of a general pharmacophore model and successful prediction of a new representative” (J Med Chem, 1991).
